SMILES strings stand for the structures.

For the first assay, the target named is T1, Heat shock factor protein 1 (Homo sapiens, UniProt Q00613).
T1 sequence (Q00613 whole entry): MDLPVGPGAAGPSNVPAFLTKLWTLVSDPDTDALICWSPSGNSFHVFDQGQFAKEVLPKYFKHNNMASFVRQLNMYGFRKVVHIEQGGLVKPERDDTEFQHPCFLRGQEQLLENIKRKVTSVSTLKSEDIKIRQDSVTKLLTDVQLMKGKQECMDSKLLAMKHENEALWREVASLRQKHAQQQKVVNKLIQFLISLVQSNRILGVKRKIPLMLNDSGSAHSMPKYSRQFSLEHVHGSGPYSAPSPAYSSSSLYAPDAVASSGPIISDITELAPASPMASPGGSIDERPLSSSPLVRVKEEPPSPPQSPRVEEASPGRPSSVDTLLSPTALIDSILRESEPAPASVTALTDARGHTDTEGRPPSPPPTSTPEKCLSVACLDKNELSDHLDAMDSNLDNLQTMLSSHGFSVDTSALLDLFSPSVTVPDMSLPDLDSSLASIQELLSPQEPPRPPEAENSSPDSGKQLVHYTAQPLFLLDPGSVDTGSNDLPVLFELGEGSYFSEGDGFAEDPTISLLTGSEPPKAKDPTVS
The assay can be described thus: Amplification of HSF1 transcriptional activity in human HeLa cells assessed as granule formation pretreated for 3 hrs by immunocytochemical staining. An outline of the steps: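 HeLa cells pretreated with compound 1 h, then mild heat shock 41 °C for 2 h, no recovery; control arm pretreated 3 h at 37 °C without heat shock. Compound diluted 200-fold, 0.3 to 80 µM range.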
What is called EC50 is the concentration needed to bring the measured effect to its halfway point. For the compound `C=c1c(O)c(O)cc2c1=CC=C1[C@@]2(C)CC[C@@]2(C)[C@@H]3C[C@](C)(C(=O)O)CC[C@]3(C)CC[C@]12C`, the EC50 worked out at 2.6 µM.

Target in another assay: not listed separately
Briefly: Amplification of HSF1 transcriptional activity in human heat shock-induced HeLa cells assessed as granule formation treated 1 hr before heat shock challenge measured after 2 hrs without recovery time by immunocytochemical staining.
With `CCCCn1nc(-c2ncc[nH]2)nc2c(=O)n(C)c(=O)nc1-2` [1-butyl-3-(1H-imidazol-2-yl)-6-methylpyrimido[5,4-e][1,2,4]triazine-5,7(1H,6H)-dione], the EC50 came to 7.7 µM.

For the compound `CCCCn1nc(-c2ccc(C)o2)[n+]([O-])c2c(=O)n(C)c(=O)nc1-2` [1-butyl-6-methyl-3-(5-methylfuran-2-yl)-5,7-dioxo-1,5,6,7-tetrahydropyrimido[5,4-e][1,2,4]triazine 4-oxide], the EC50 was 10 µM.

For `CCCCn1nc(-c2ccc(C)o2)nc2c(=O)n(C)c(=O)nc1-2` [1-butyl-6-methyl-3-(5-methylfuran-2-yl)pyrimido[5,4-e][1,2,4]triazine-5,7(1H,6H)-dione], the EC50 is 9.9 µM.

Regarding `CCCCn1nc(-c2ccc(C)s2)[n+]([O-])c2c(=O)n(C)c(=O)nc1-2` [1-butyl-6-methyl-3-(5-methylthiophen-2-yl)-5,7-dioxo-1,5,6,7-tetrahydropyrimido[5,4-e][1,2,4]triazine 4-oxide], the EC50 came to 8.6 µM.

As for `CCCCn1nc(-c2ccc(C)s2)nc2c(=O)n(C)c(=O)nc1-2` [1-butyl-6-methyl-3-(5-methylthiophen-2-yl)pyrimido[5,4-e][1,2,4]triazine-5,7(1H,6H)-dione], the EC50 came to 16.8 µM.

As for `CCCCn1nc(-c2ccc3ccccc3n2)nc2c(=O)n(C)c(=O)nc1-2` [1-butyl-6-methyl-3-(quinolin-2-yl)pyrimido[5,4-e][1,2,4]triazine-5,7(1H,6H)-dione], the EC50 came to 2.5 µM.

Turning to `CCCCn1nc(-c2nccs2)nc2c(=O)n(C)c(=O)nc1-2` [1-butyl-6-methyl-3-(thiazol-2-yl)pyrimido[5,4-e][1,2,4]triazine-5,7(1H,6H)-dione], the concentration for a half-maximal effect (EC50) is 2.1 µM.

`CCCCn1nc(-c2ccccc2)nc2c(=O)n(C)c(=O)nc1-2` [1-butyl-6-methyl-3-phenylpyrimido[5,4-e][1,2,4]triazine-5,7(1H,6H)-dione]: the 50% effective concentration (EC50) was determined as 14.8 µM.

For `CCn1nc(-c2ncc[nH]2)nc2c(=O)n(C)c(=O)nc1-2` [1-ethyl-3-(1H-imidazol-2-yl)-6-methylpyrimido[5,4-e][1,2,4]triazine-5,7(1H,6H)-dione], the EC50 is 39.8 µM.

Consider `CCn1nc(-c2ccco2)nc2c(=O)n(C)c(=O)nc1-2` [1-ethyl-3-(furan-2-yl)-6-methylpyrimido[5,4-e][1,2,4]triazine-5,7(1H,6H)-dione], for which the EC50 was 10.1 µM.

`CCn1nc(-c2ccc[nH]2)nc2c(=O)n(C)c(=O)nc1-2` [1-ethyl-6-methyl-3-(1H-pyrrol-2-yl)pyrimido[5,4-e][1,2,4]triazine-5,7(1H,6H)-dione]: the EC50 amounted to 35 µM.

On to `CCn1nc(-c2ccc(C)o2)[n+]([O-])c2c(=O)n(C)c(=O)nc1-2` [1-ethyl-6-methyl-3-(5-methylfuran-2-yl)-5,7-dioxo-1,5,6,7-tetrahydropyrimido[5,4-e][1,2,4]triazine 4-oxide], for which the EC50 came out at 20.6 µM.

For `CCn1nc(-c2ccc(C)o2)nc2c(=O)n(C)c(=O)nc1-2` [1-ethyl-6-methyl-3-(5-methylfuran-2-yl)pyrimido[5,4-e][1,2,4]triazine-5,7(1H,6H)-dione], the EC50 was 46.3 µM.

For `CCn1nc(-c2ccc(C)s2)[n+]([O-])c2c(=O)n(C)c(=O)nc1-2` [1-ethyl-6-methyl-3-(5-methylthiophen-2-yl)-5,7-dioxo-1,5,6,7-tetrahydropyrimido[5,4-e][1,2,4]triazine 4-oxide], the EC50 was found to be 11.6 µM.

Take `CCn1nc(-c2ccc(C)s2)nc2c(=O)n(C)c(=O)nc1-2` [1-ethyl-6-methyl-3-(5-methylthiophen-2-yl)pyrimido[5,4-e][1,2,4]triazine-5,7(1H,6H)-dione]: the 50% effective concentration (EC50) was found to be 17.3 µM.

Take `CCn1nc(-c2cccs2)nc2c(=O)n(C)c(=O)nc1-2` [1-ethyl-6-methyl-3-thiophen-2-yl-pyrimido[5,4-e][1,2,4]triazine-5,7-dione]: the EC50 was found to be 5.1 µM.

For `CCn1nc(-c2ccc[nH]2)[n+]([O-])c2c(=O)n(C)c(=O)nc1-2` [1-ethyl-6-methyl-5,7-dioxo-3-(1H-pyrrol-2-yl)-1,5,6,7-tetrahydropyrimido[5,4-e][1,2,4]triazine 4-oxide], the EC50 amounted to 24.7 µM.

As to `CCCCn1nc(-c2nc3ccccc3[nH]2)nc2c(=O)n(C)c(=O)nc1-2` [3-(1H-benzo[d]imidazol-2-yl)-1-butyl-6-methylpyrimido[5,4-e][1,2,4]triazine-5,7(1H,6H)-dione], the half-maximal effective concentration (EC50) is 40.8 µM.

Consider `Cn1c(=O)nc2n(Cc3ccc(F)cc3)nc(-c3nc4ccccc4s3)nc-2c1=O` [3-(benzo[d]thiazol-2-yl)-1-(4-fluorobenzyl)-6-methylpyrimido[5,4-e][1,2,4]triazine-5,7(1H,6H)-dione], for which the 50% effective concentration (EC50) came out at 14 µM.

With `Cn1c(=O)nc2n(Cc3ccccc3)nc(-c3nc4ccccc4s3)nc-2c1=O` [3-(benzo[d]thiazol-2-yl)-1-benzyl-6-methylpyrimido[5,4-e][1,2,4]triazine-5,7(1H,6H)-dione], the EC50 is 4.1 µM.

On to `CC(C)Cn1nc(-c2nc3ccccc3s2)nc2c(=O)n(C)c(=O)nc1-2` [3-(benzo[d]thiazol-2-yl)-1-isobutyl-6-methylpyrimido[5,4-e][1,2,4]triazine-5,7(1H,6H)-dione], for which the 50% effective concentration (EC50) stood at 1.3 µM.

On to `CC(C)CCn1nc(-c2nc3ccccc3s2)nc2c(=O)n(C)c(=O)nc1-2` [3-(benzo[d]thiazol-2-yl)-1-isopentyl-6-methylpyrimido[5,4-e][1,2,4]triazine-5,7(1H,6H)-dione], for which the 50% effective concentration (EC50) is 2.5 µM.

For a further assay, the target named is T1, Heat shock factor protein 1. Briefly: Amplification of HSF1 transcriptional activity in human heat shock-induced HeLa cells assessed as granule formation treated 1 hr before heat shock challenge measured after 2 hrs without recovery time by immunocytochemical staining. An outline of the steps:
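HeLa cells given compound 1 h before mild heat shock at 41 °C for 2 h, no recovery; compound diluted 200-fold, 0.3 to 80 µM. Unstressed control plates kept at 37 °C for 3 h. HSF1 immunocytochemical staining, imaged at 10×.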
As to `C=c1c(O)c(O)cc2c1=CC=C1[C@@]2(C)CC[C@@]2(C)[C@@H]3C[C@](C)(C(=O)O)CC[C@]3(C)CC[C@]12C`, the EC50 is 1.1 µM.

The values are drawn from BindingDB's records for doi:10.1016/j.bmcl.2009.05.073 (Cytrx, 2009).
